Structures can show the parent of a compound that is named as a salt.
Legend:
HT22 cells [1] = experiment: Erastin-induced ferroptosis in HT22 cells; assay type: cell-based, mouse
In short: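 HT22 cells were cotreated with Erastin and test compound, and cell viability was measured. A value was reported as not determined where viability was below 50% at 1.0 μM compound with Erastin.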

[2] = target: T1, NCOA4^383–522–FTH1 interaction (Homo sapiens, UniProt Q13772); experiment: ELISA for NCOA4^383–522–FTH1 protein-protein interaction; assay type: binding
T1 sequence (Q13772 383-522): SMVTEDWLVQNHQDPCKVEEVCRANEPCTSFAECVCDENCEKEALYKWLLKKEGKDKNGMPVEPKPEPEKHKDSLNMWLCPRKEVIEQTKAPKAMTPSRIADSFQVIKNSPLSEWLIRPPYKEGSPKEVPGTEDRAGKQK
In short: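 Test compound at the indicated concentrations was preincubated with recombinant NCOA4 383–522. Binding of NCOA4 383–522 to FTH1 was then monitored by ELISA to build a dose–response curve. Values are mean ± SEM of three independent experiments.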

[3] = system: MCAO model of ischemic stroke; assay type: in vivo, rat; details: for infarct volume (TTC staining): rat, in vivo
NCOA4 = target: T2, NCOA4 (Homo sapiens, UniProt Q13772); experiment: Biotin–streptavidin pull-down from HEK-293T lysates; assay type: binding; details: lysate preincubated with 9a (20 μM) 6 h at 4 °C
T2 sequence (Q13772 1-614): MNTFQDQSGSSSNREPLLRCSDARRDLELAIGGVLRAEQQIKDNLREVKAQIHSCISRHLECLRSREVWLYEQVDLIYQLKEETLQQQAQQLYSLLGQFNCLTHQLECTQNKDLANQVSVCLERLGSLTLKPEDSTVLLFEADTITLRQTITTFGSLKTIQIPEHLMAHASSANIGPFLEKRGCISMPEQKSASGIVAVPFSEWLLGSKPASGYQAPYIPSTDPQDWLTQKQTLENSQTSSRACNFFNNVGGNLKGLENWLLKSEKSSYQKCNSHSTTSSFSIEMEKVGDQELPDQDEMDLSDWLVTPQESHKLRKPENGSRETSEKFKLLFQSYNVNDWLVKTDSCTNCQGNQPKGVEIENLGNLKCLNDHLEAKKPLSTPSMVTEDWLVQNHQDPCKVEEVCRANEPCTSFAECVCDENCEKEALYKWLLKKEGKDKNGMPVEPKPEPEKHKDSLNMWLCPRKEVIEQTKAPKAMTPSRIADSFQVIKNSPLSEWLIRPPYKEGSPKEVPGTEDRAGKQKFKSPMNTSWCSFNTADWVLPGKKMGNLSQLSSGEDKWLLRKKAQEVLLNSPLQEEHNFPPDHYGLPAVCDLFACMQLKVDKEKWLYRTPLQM
In short: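 HEK-293T lysates expressing FTH1-Myc-His and NCOA4-Flag were pretreated with test compound or DMSO for 6 h at 4 °C. They were then incubated overnight at 4 °C with increasing concentrations of a biotinylated probe precoupled to streptavidin magnetic beads. Precipitates were pulled down with the beads and immunoblotted with anti-tag antibodies. Biotin-PEG3-N3 served as the negative-control probe.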

HT22 cells [4] = experiment: Lipid ROS; assay type: cell-based, mouse; details: 3 h; for lipid ROS, oxidized BODIPY-C11 fluorescence intensity: 1 μM RSL3, 0.5 μM compound
In short: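 HT22 cells were exposed to 1 μM RSL3 with or without 0.5 μM test compound or 0.5 μM Fer-1 for 3 h. Lipid ROS was detected with BODIPY-C11 (oxidized form, green) by confocal microscopy (Hoechst 33342 nuclei) and by flow cytometry. Cytosolic ROS was measured by flow cytometry with carboxy-H2DCFDA.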

ferritin = experiment: Ferritin protein level; assay type: cell-based, mouse; details: 6 h
HT22 cells [5] = experiment: LC3-II level; assay type: cell-based, mouse; details: 6 h, Western blotting
HT22 cells [6] = experiment: Non-ferroptotic cell death; assay type: cell-based, mouse
HT22 cells [7] = experiment: Intracellular GSH level and GPX4 expression in HT22 cells; assay type: cell-based, mouse; details: 12 h
NCOA4^383–522 [8] = target: T3, NCOA4^383–522 (Homo sapiens, UniProt Q13772); experiment: Pull-down of recombinant NCOA4^383–522; assay type: binding; details: protein preincubated with 9a 1 h
T3 sequence (Q13772 383-522): T1 sequence (Q13772 383-522)
In short: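 Recombinant NCOA4 383–522 or FTH1 protein was pretreated with test compound or DMSO for 1 h. It was then incubated for 1 h with increasing concentrations of a biotinylated probe precoupled to streptavidin magnetic beads. Bead-bound protein was detected by silver staining and Western blotting.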

PTGS2 mRNA = PTGS2 mRNA expression; assay type: cell-based, mouse; details: 12 h
NCOA4–FTH1 interaction = target: T4, NCOA4–FTH1 interaction (Homo sapiens, UniProt Q13772); experiment: Coimmunoprecipitation of NCOA4 and FTH1 in cells; assay type: cell-based
T4 sequence (Q13772 1-614): T2 sequence (Q13772 1-614)

HT-1080 cells [9] = experiment: Ferroptosis induced by Erastin, RSL3, ML210 or GPX4 knockdown in HT-1080 cells; assay type: cell-based, human
In short: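 HT-1080 cells were transfected for 12 h with scrambled siRNA (si-NC) or GPX4-targeting siRNA. Cells were then treated for 36 h with or without 0.5 μM test compound, 0.5 μM Fer-1 or 20 μM DFO. Viability was read by CCK-8. Values are mean ± SEM of three independent experiments.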

HT-1080 cells [10] = experiment: Lipid ROS in HT-1080 cells after GPX4 knockdown; assay type: cell-based, human; details: 0.5 μM 9a, 36 h
HT22 cells [11] = experiment: Ferroptosis induced by cysteine depletion, BSO or ML210 in HT22 cells; assay type: cell-based, mouse; details: for cell death from cysteine depletion: cystine-free media 24 h, 0.5 μM 9a, 0.5 μM Fer-1 or 20 μM DFO
NCOA4^383–522 [12] = target: T3, NCOA4^383–522; experiment: Surface plasmon resonance binding to NCOA4^383–522
HT22 cells [13] = experiment: Intracellular Fe^2+; assay type: cell-based, mouse; details: 6 h; for fluorescence intensity of FerroOrange (free Fe^2+): 0.5 μM 9a or 50 μM DFO
In short: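 Live HT22 cells were given 0.5 μM test compound or 50 μM DFO for 6 h, then imaged by confocal microscopy with the Fe2+ probe FerroOrange; nuclei were stained with Hoechst 33342. Lysosomal Fe2+ was scored as FerroOrange signal colocalised with LysoTracker Green per cell, about 100 cells per condition. Three independent experiments, mean ± SEM.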

HT22 cells [14] = experiment: RSL3-induced ferroptosis in HT22 cells; assay type: cell-based; details: Mus musculus, HT-22, 24 h, read-out: EC50, inhibition of RSL3-induced death

SMILES: CN1CCN(c2ccc3nc(-c4cccc(N5CCc6ccccc6C5)c4)[nH]c3c2)CC1 [4a]
- EC50 (HT22 cells [1]; Mus musculus, HT-22, 24 h): 500 nM

SMILES: CC1CCN(c2ccc3nc(-c4cccc(N5CCc6ccccc6C5)c4)[nH]c3c2)CC1 [4b]
- EC50 (HT22 cells [1]; Mus musculus, HT-22, 24 h): 640 nM

SMILES: c1cc(-c2nc3ccc(N4CCCCC4)cc3[nH]2)cc(N2CCc3ccccc3C2)c1 [4c]
- EC50 (HT22 cells [1]; Mus musculus, HT-22, 24 h): 1210 nM

SMILES: CN1CCN(c2ccc3nc(-c4cccc(N5CCc6cc(F)ccc6C5)c4)[nH]c3c2)CC1 [9a]
- IC50 [2]: 3260 nM
- 4-hydroxynonenal (4-HNE) level in the lesioned hemisphere ([3]; 10 mg/kg i.p.): reduced
- PTGS2 gene expression in the lesioned hemisphere ([3]; 10 mg/kg i.p.): significantly decreased
- malondialdehyde (MDA) level in the lesioned hemisphere ([3]; 10 mg/kg i.p.): reduced
- neurological deficits (Longa test) ([3]; 10 mg/kg i.p., 24 h after MCAO and reperfusion): improved neurological deficits
- percentage of injured neurons in the cortex (Nissl staining) ([3]; 10 mg/kg i.p., lesioned hemisphere): reduced the percentage of injured neurons in the cortex
- infarct volume (TTC staining) [3]: substantially reduced infarct volume
- EC50 (HT22 cells [1]; Mus musculus, HT-22, 24 h): 290 nM
- competition of Biotin-14d binding to NCOA4 (NCOA4): competitively inhibited
- lipid ROS, oxidized BODIPY-C11 fluorescence intensity (HT22 cells [4]): remarkably decreased
- RSL3-induced cytosolic ROS accumulation (HT22 cells [4]; carboxy-H2DCFDA, flow cytometry): suppressed by 9a in a dose-dependent manner
- mRNA expressions of FTH1 and FTL (ferritin; 0.5 μM 9a, qPCR): did not change
- protein level of ferritin (ferritin; Western blotting): increased in a dose-dependent manner
- LC3-II level (HT22 cells [5]): no ability to induce an increase in the LC3-II level
- staurosporine (STS)-induced apoptosis (HT22 cells [6]; 0.5 μM STS, 24 h): cannot inhibit
- hydrogen peroxide (H2O2)-induced necrosis (HT22 cells [6]; 2 mM H2O2, 12 h): cannot inhibit
- TNF-α/SM-164/zVAD-fmk-induced necroptosis (HT22 cells [6]; 12 h): cannot inhibit
- intracellular GSH level (HT22 cells [7]): did not change
- GPX4 expression (HT22 cells [7]; immunoblot): did not change
- competition of Biotin-14d binding to NCOA4^383–522 (NCOA4^383–522 [8]): blocked
- RSL3-induced PTGS2 mRNA expression (PTGS2 mRNA): dose-dependently inhibited the upregulation of PTGS2 expression
- NCOA4–FTH1 interaction, co-IP of FTH1-Myc-His and NCOA4-Flag (NCOA4–FTH1 interaction; HEK-293T cells, 16 h treatment): substantially impaired
- endogenous NCOA4–FTH1 interaction, co-IP (NCOA4–FTH1 interaction; HT-1080 cells, 6 h): inhibited the endogenous NCOA4 interaction with FTH1
- ferroptosis induced by Erastin, RSL3, or ML210 (HT-1080 cells [9]; inducers 1 μM, 24 h): inhibited ferroptosis
- ferroptosis induced by knockdown of GPX4 (HT-1080 cells [9]; si-GPX4 12 h, then 0.5 μM 9a 36 h): significantly suppressed ferroptosis
- lipid ROS accumulation induced by knockdown of GPX4 (HT-1080 cells [10]): inhibited lipid ROS accumulation
- BSO-induced ferroptosis (HT22 cells [11]; 100 μM BSO, 12 h): dose-dependently prevented cell death
- ML210-induced ferroptosis (HT22 cells [11]; ML210 10 μM, 24 h): ferroptosis inhibitory behavior similar to those of Fer-1 and DFO
- cell death from cysteine depletion (HT22 cells [11]): significantly reduced the level of cell death
- Kd (NCOA4^383–522 [12]): 7480 nM
- fluorescence intensity of FerroOrange (free Fe^2+) (HT22 cells [13]): significantly decreased
- Fe^2+ in lysosomes (FerroOrange colocalized with LysoTracker Green) (HT22 cells [13]; 0.5 μM 9a): diminished

SMILES: Cc1ccc2c(c1)CN(c1cccc(-c3nc4ccc(N5CCN(C)CC5)cc4[nH]3)c1)CC2 [9e]
- EC50 (HT22 cells [1]; Mus musculus, HT-22, 24 h): 770 nM

SMILES: COc1cccc2c1CN(c1cccc(-c3nc4ccc(N5CCN(C)CC5)cc4[nH]3)c1)CC2 [9f]
- EC50 (HT22 cells [1]; Mus musculus, HT-22, 24 h): 330 nM

SMILES: CCOc1ccc2c(c1)CCN(c1cccc(-c3nc4ccc(N5CCN(C)CC5)cc4[nH]3)c1)C2 [14a]
- EC50 (HT22 cells [1]; Mus musculus, HT-22, 24 h): 510 nM

SMILES: CCCOc1ccc2c(c1)CCN(c1cccc(-c3nc4ccc(N5CCN(C)CC5)cc4[nH]3)c1)C2 [14b]
- EC50 (HT22 cells [1]; Mus musculus, HT-22, 24 h): 390 nM

SMILES: CC(C)Oc1ccc2c(c1)CCN(c1cccc(-c3nc4ccc(N5CCN(C)CC5)cc4[nH]3)c1)C2 [14c]
- EC50 (HT22 cells [1]; Mus musculus, HT-22, 24 h): 530 nM

SMILES: C#CCOc1ccc2c(c1)CCN(c1cccc(-c3nc4ccc(N5CCN(C)CC5)cc4[nH]3)c1)C2 [14d]
- EC50 (HT22 cells [1]; Mus musculus, HT-22, 24 h): 880 nM
- EC50 (HT22 cells [14]): 690 nM

SMILES: CC(=O)N(O)CCCCCNC(=O)CCC(=O)N(O)CCCCCNC(=O)CCC(=O)N(O)CCCCCN [DFO, Deferoxamine mesylate, reference compound]
- EC50 (HT22 cells [1]; Mus musculus, HT-22, 24 h): 5750 nM
- cell death from cysteine depletion (HT22 cells [11]): significantly reduced the level of cell death
- fluorescence intensity of FerroOrange (free Fe^2+) (HT22 cells [13]): significantly decreased

SMILES: CCOC(=O)c1ccc(NC2CCCCC2)c(N)c1 [Fer-1, Ferrostatin-1, reference compound]
- infarct volume (TTC staining) [3]: substantially reduced infarct volume
- EC50 (HT22 cells [1]; 1 μM Erastin, 24 h, CCK-8): 82 nM
- lipid ROS, oxidized BODIPY-C11 fluorescence intensity (HT22 cells [4]): remarkably decreased
- cell death from cysteine depletion (HT22 cells [11]): significantly reduced the level of cell death

— publication PMC8227600 (ACS Central Science, 2021)
